Source: ChEMBL document CHEMBL4422657, “Amino acid based prodrugs of a fosmidomycin surrogate as antimalarial and antitubercular agents” (Bioorg Med Chem, 2019)
In brackets after ≈: the same amount, converted by molar mass.

Columns and labels:
[1] = test system: Mycobacterium tuberculosis; assay: Antitubercular activity against Mycobacterium tuberculosis H37Rv after 7 days by Resazurin microtitre assay; type: functional; conditions: 168 h
Outline: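 Resazurin microtiter assay with M. tuberculosis H37Rv in Middlebrook 7H9 + 10% OADC + 0.5% glycerol + 0.1% casitone. Two-fold dilutions, final 50 to 3.12 µM. Inoculum from LJ subculture at McFarland 1, diluted 1:10. 7 days at 37 °C, normal atmosphere, then resazurin overnight. MIC is the lowest concentration preventing the blue-to-pink change, read visually.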

Plasmodium falciparum = assay: Antiplasmodial activity against chloroquine-resistant Plasmodium falciparum K1 infected in human erythrocytes measured after 72 hrs Malstat/NBT reagent based assay; type: functional, organism-based; conditions: K1, 72 h
Outline: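 Infected human red blood cells (1% parasitaemia, 2% haematocrit) incubated 72 h with compound, then frozen at -20 °C. Growth read by Malstat: haemolysate with Malstat reagent 15 min RT, then NBT/PES 2 h RT in dark, absorbance at 655 nm. Chloroquine positive control. IC50 reported.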

MRC5 = assay: Cytotoxicity against human MRC5 cells after 24 hrs by resazurin dye based assay; type: cell-based; conditions: MRC5, 24 h
Outline: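 MRC-5 human lung fibroblasts were grown in DMEM with 10% heat-inactivated FCS at 37 °C, 5% CO2. Cells were seeded at 4 x 10^4 per well and allowed to recover for at least 24 h, then exposed for 24 h to a two-fold dilution series (128 to 0.5 µM final). Cells were PBS-washed and incubated with resazurin for 3 h, and fluorescence was read at 560/590 nm. Tamoxifen served as positive control.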

[2] = Toxicity in Swiss mouse infected with Plasmodium berghei ANKA assessed as change in body weight at 50 mg/kg, ip administered once daily for 5 days measured on 11 days post infection (reference value: 81%); type: organism-based; conditions: in vivo, 264 h
[3] = Toxicity in Swiss mouse infected with Plasmodium berghei ANKA assessed as change in body weight at 50 mg/kg, ip administered once daily for 5 days measured on 4 days post infection (reference value: 100%); type: organism-based; conditions: in vivo, 96 h
Plasmodium berghei [4] = assay: Antimalarial activity against Plasmodium berghei ANKA infected in Swiss mouse assessed as suppression of parasitaemia at 50 mg/kg, ip administered once daily for […] measured on 4 days post infection by flow cytometry relative to control; type: functional
Plasmodium berghei [5] = assay: Antimalarial activity against Plasmodium berghei ANKA infected in Swiss mouse assessed as parasitaemia at 50 mg/kg, ip administered once daily for 5 days measured on 11 days post infection by flow cytometry (reference value: 44%); type: functional
Outline: (§1)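 Mice infected with P. berghei GFP ANKA strain were dosed intraperitoneally once daily for 5 consecutive days, at 50 mg/kg for test compounds or 10 mg/kg for chloroquine as the reference. Parasitemia was measured in surviving animals on days 4, 7, 11 and 14 post infection by flow cytometry, using 10 μL blood in 2000 μL PBS. Percent reduction was calculated against vehicle-treated infected controls.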

Plasmodium berghei [6] = assay: Antimalarial activity against Plasmodium berghei ANKA infected in Swiss mouse assessed as parasitaemia at 50 mg/kg, ip administered once daily for 5 days measured on 7 days post infection by flow cytometry (reference value: 19%); type: functional; outline: as §1
Plasmodium berghei [7] = assay: Antimalarial activity against Plasmodium berghei ANKA infected in Swiss mouse assessed as parasitaemia at 50 mg/kg, ip administered once daily for 5 days measured on 4 days post infection by flow cytometry (reference value: 17.1%); type: functional; outline: as §1
Plasmodium berghei [8] = assay: Antimalarial activity against Plasmodium berghei ANKA infected in Swiss mouse assessed as mean survival days at 50 mg/kg, ip administered once daily for 5 days (reference value: 11.2 day); type: functional
[9] = Toxicity in Swiss mouse infected with Plasmodium berghei ANKA assessed as change in body weight at 50 mg/kg, ip administered once daily for 5 days measured on 7 days post infection (reference value: 89%); type: organism-based; conditions: in vivo, 168 h
Plasmodium berghei [10] = assay: Antimalarial activity against Plasmodium berghei ANKA infected in Swiss mouse assessed as mean survival days at 10 mg/kg, ip administered once daily for 5 days (reference value: 11.2 day); type: functional
Plasmodium berghei [11] = assay: Antimalarial activity against Plasmodium berghei ANKA infected in Swiss mouse assessed as parasitaemia at 10 mg/kg, ip administered once daily for 5 days measured on 7 days post infection by flow cytometry (reference value: 19%); type: functional; outline: as §1
[12] = Toxicity in Swiss mouse infected with Plasmodium berghei ANKA assessed as change in body weight at 10 mg/kg, ip administered once daily for 5 days measured on 4 days post infection (reference value: 100%); type: organism-based; conditions: in vivo, 96 h
Plasmodium berghei [13] = assay: Antimalarial activity against Plasmodium berghei ANKA infected in Swiss mouse assessed as suppression of parasitaemia at 10 mg/kg, ip administered once daily for 5 days measured on 4 days post infection by flow cytometry relative to control; type: functional; outline: as §1
Plasmodium berghei [14] = assay: Antimalarial activity against Plasmodium berghei ANKA infected in Swiss mouse assessed as parasitaemia at 10 mg/kg, ip administered once daily for 5 days measured on 4 days post infection by flow cytometry (reference value: 17.1%); type: functional; outline: as §1
Plasmodium berghei [15] = assay: Antimalarial activity against Plasmodium berghei ANKA infected in Swiss mouse assessed as parasitaemia at 10 mg/kg, ip administered once daily for 5 days measured on 11 days post infection by flow cytometry (reference value: 44%); type: functional; outline: as §1
[16] = Toxicity in Swiss mouse infected with Plasmodium berghei ANKA assessed as change in body weight at 10 mg/kg, ip administered once daily for 5 days measured on 7 days post infection (reference value: 89%); type: organism-based; conditions: in vivo, 168 h
[17] = Toxicity in Swiss mouse infected with Plasmodium berghei ANKA assessed as change in body weight at 10 mg/kg, ip administered once daily for 5 days measured on 11 days post infection (reference value: 81%); type: organism-based; conditions: in vivo, 264 h
Plasmodium berghei [18] = assay: Antimalarial activity against Plasmodium berghei ANKA infected in Swiss mouse assessed as parasitaemia at 50 mg/kg, ip administered once daily for 5 days measured on 14 days post infection by flow cytometry (reference value: 64.6%); type: functional
[19] = Toxicity in Swiss mouse infected with Plasmodium berghei ANKA assessed as change in body weight at 50 mg/kg, ip administered once daily for 5 days measured on 14 days post infection (reference value: 75%); type: organism-based; conditions: in vivo, 336 h
[20] = test system: Mycobacterium tuberculosis; assay: Antitubercular activity against Mycobacterium tuberculosis H37Rv ATCC 27294 after 1 to 2 weeks; type: functional

| SMILES | MIC [1] | IC50 (Plasmodium falciparum) | IC50 (MRC5) | also measured |
| --- | --- | --- | --- | --- |
| CCOC(=O)[C@H](C)NP(=O)(CCCC(=O)N(C)O)N[C@@H](C)C(=O)OCC | 20 µM (≈ 7.91 µg/mL) | 5.06 µM | > 64 µM | – |
| CC(C)C[C@H](NP(=O)(CCCC(=O)N(C)O)N[C@@H](CC(C)C)C(=O)OCc1ccccc1)C(=O)OCc1ccccc1 | > 50 µM | 2.02 µM | 7.94 µM | – |
| CCOC(=O)[C@H](CC(C)C)NP(=O)(CCCC(=O)N(C)O)N[C@@H](CC(C)C)C(=O)OCC | 50 µM (≈ 24 µg/mL) | 3.91 µM | > 64 µM | – |
| COC(=O)[C@H](CC(C)C)NP(=O)(CCCC(=O)N(C)O)N[C@@H](CC(C)C)C(=O)OC | > 50 µM | 1.76 µM | > 64 µM | – |
| CCOC(=O)[C@H](CCCCN)NP(=O)(CCCC(=O)N(C)O)N[C@@H](CCCCN)C(=O)OCC | > 50 µM | 0.96 µM | > 64 µM | Activity [2]: 67%; Activity [3]: 99%; Activity (Plasmodium berghei [4]): 0.6%; Activity (Plasmodium berghei [5]): 34.7%; Activity (Plasmodium berghei [6]): 30.1%; Activity (Plasmodium berghei [7]): 17.1%; MSD (Plasmodium berghei [8]): 8.7 days; Activity [9]: 79% |
| CCOC(=O)[C@H](Cc1ccc(OP(=O)(Oc2ccc(C[C@H](NC(C)=O)C(=O)OCC)cc2)C(CCC(=O)N(C)O)c2ccc(Cl)c(Cl)c2)cc1)NC(C)=O (stereo not given in full) | > 50 µM | > 41.1 µM | 36.9 µM | – |
| CC(C)C[C@H](NP(=O)(CCCC(=O)N(C)O)N[C@@H](CC(C)C)C(=O)OC1CCCCC1)C(=O)OC1CCCCC1 | > 50 µM | 4.56 µM | 7.65 µM | – |
| CCCCCOC(=O)[C@H](CC(C)C)NP(=O)(CCCC(=O)N(C)O)N[C@@H](CC(C)C)C(=O)OCCCCC | > 50 µM | 2.37 µM | 7.46 µM | – |
| CCOC(=O)[C@@H](NP(=O)(CCCC(=O)N(C)O)N[C@H](C(=O)OCC)[C@@H](C)CC)[C@@H](C)CC | > 50 µM | 2 µM | > 64 µM | – |
| CCOC(=O)[C@H](Cc1ccccc1)NP(=O)(CCCC(=O)N(C)O)N[C@@H](Cc1ccccc1)C(=O)OCC | > 50 µM | 4.71 µM | > 64 µM | – |
| CCN(CC)CCCC(C)Nc1ccnc2cc(Cl)ccc12 (stereo not given) [CHLOROQUINE] | – | – | – | MSD (Plasmodium berghei [10]): 14 days; Activity (Plasmodium berghei [11]): 0.6%; Activity [12]: 99%; Activity (Plasmodium berghei [13]): 98.6%; Activity (Plasmodium berghei [14]): 0.2%; Activity (Plasmodium berghei [15]): 11.9%; Activity [16]: 101%; Activity [17]: 101% |
| CC(C)OC(=O)OCOP(=O)(CCCC(=O)N(C)O)OCOC(=O)OC(C)C | – | – | – | Activity [2]: 105%; Activity [3]: 104%; Activity (Plasmodium berghei [4]): 99%; Activity (Plasmodium berghei [5]): 3.7%; Activity (Plasmodium berghei [18]): 16.4%; Activity (Plasmodium berghei [6]): 0.04%; Activity (Plasmodium berghei [7]): 0.2%; MSD (Plasmodium berghei [8]): 15.3 days; Activity [19]: 100%; Activity [9]: 105% |
| CC(=O)N(CCCP(=O)(OCOC(=O)OC(C)(C)C)OCOC(=O)OC(C)(C)C)OCc1ccc(-c2ccccc2)cc1 | – | – | – | MIC [20]: 5.3 to 21 µM (≈ 3.31 to 13.1 µg/mL) |
| CCOC(=O)[C@H](C)NP(=O)(N[C@@H](C)C(=O)OCC)C(CCC(=O)N(C)O)c1ccc(Cl)c(Cl)c1 (stereo not given in full) | > 50 µM | > 36.6 µM | > 64 µM | – |
| CCOC(=O)[C@@H](N)Cc1ccc(OP(=O)(CCCC(=O)N(C)O)Oc2ccc(C[C@H](N)C(=O)OCC)cc2)cc1 | > 50 µM | 0.23 µM | > 64 µM | – |
| CC(C)C[C@H](NP(=O)(CCCC(=O)N(C)O)N[C@@H](CC(C)C)C(=O)OC(C)C)C(=O)OC(C)C | > 50 µM | 4.97 µM | > 64 µM | – |
| CCOC(=O)[C@@H]1CCCN1P(=O)(CCCC(=O)N(C)O)N1CCC[C@H]1C(=O)OCC | > 50 µM | 10.2 µM | > 64 µM | – |
| CCOC(=O)[C@H](Cc1ccc(OP(=O)(CCCC(=O)N(C)O)Oc2ccc(C[C@H](NC(C)=O)C(=O)OCC)cc2)cc1)NC(C)=O | > 50 µM | 0.31 µM | > 64 µM | Activity [2]: 86%; Activity [3]: 102%; Activity (Plasmodium berghei [4]): 82%; Activity (Plasmodium berghei [5]): 29.2%; Activity (Plasmodium berghei [18]): 32.6%; Activity (Plasmodium berghei [6]): 6.5%; Activity (Plasmodium berghei [7]): 3%; MSD (Plasmodium berghei [8]): 12.7 days; Activity [19]: 69%; Activity [9]: 104% |
| CCOC(=O)[C@@H](NP(=O)(CCCC(=O)N(C)O)N[C@H](C(=O)OCC)C(C)C)C(C)C | > 50 µM | 12.7 µM | > 64 µM | – |
